Measured values published in ChEMBL document CHEMBL4406888, “Synthesis of analogs of the Gwt1 inhibitor manogepix (APX001A) and in vitro evaluation against Cryptococcus spp” (Bioorg Med Chem Lett, 2019).
Converted amounts (≈) assume the structure as drawn.

Assays:
[1] = system: Cryptococcus neoformans; experiment: Antifungal activity against Cryptococcus neoformans incubated for 72 hrs by broth micro dilution method; assay type: functional
[2] = system: Cryptococcus gattii; experiment: Antifungal activity against Cryptococcus gattii incubated for 72 hrs by broth micro dilution method; assay type: functional
[3] = Half life in human liver microsomes at 1 uM preincubated for 5 mins followed by NADPH addition and measured for 45 mins by LC/MS analysis; assay type: ADME, Microsome; details: for t1/2: microsomes, 0.75 h, 1 µM
[4] = system: HepG2; experiment: Cytotoxicity against human HepG2 cells assessed as reduction in cell viability at 3 uM by CellTiter-Glo luminescent cell viability assay relative to control; assay type: cell-based; details: hepg2, 3 µM
[5] = target: T1, GPI-anchored wall transfer protein 1 (Candida albicans (strain SC5314 / ATCC MYA-2876) (Yeast)) (UniProt Q873N2); experiment: Antifungal activity against Candida albicans GWT1 expressed in Saccharomyces cerevisiae assessed as overexpression ratio
T1 sequence (whole entry): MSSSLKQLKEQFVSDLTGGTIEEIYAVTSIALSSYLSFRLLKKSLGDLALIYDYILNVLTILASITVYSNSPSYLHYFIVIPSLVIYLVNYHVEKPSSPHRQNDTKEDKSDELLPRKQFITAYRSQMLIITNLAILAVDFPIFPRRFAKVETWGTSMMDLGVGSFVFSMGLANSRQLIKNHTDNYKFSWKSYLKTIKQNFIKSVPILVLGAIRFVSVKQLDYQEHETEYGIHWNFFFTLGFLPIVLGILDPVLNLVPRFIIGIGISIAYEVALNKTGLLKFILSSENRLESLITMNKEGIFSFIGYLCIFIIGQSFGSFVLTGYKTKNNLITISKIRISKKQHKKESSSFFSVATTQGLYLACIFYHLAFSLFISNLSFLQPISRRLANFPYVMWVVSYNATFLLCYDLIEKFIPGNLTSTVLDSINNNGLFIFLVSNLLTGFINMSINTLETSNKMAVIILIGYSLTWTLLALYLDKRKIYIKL
In short: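 MICs measured against S. cerevisiae strains expressing high and low levels of Gwt1. The value is the ratio of the two strains' MICs.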

[6] = target: T2, PIGW (glucosaminyl-phosphatidylinositol-acyltransferase) (Homo sapiens, UniProt Q7Z7B1); experiment: Inhibition of human PIGW expressed in Saccharomyces cerevisiae at 16 uM by spectrophotometric analysis relative to control; details: Saccharomyces cerevisiae expressing human PIGW
T2 sequence (Q7Z7B1 whole entry): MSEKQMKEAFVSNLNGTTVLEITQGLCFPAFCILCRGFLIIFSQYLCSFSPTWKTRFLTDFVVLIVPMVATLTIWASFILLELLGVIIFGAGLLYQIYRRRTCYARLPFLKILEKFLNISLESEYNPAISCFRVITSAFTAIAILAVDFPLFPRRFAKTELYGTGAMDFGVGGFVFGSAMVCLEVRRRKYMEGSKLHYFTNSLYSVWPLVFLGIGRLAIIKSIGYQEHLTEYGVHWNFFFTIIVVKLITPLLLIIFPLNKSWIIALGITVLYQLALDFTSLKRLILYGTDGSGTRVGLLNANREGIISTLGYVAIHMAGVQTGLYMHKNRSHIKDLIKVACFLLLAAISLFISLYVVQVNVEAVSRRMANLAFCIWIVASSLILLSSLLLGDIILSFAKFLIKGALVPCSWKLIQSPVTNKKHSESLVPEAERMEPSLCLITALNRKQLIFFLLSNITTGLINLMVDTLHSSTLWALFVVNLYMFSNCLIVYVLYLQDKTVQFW

MIC [1] [µg/mL] | MIC [2] [µg/mL] | t1/2 [3] [min] | half-life at 1 µM ([3]; liver microsomes) [min] | SMILES | Cell viability (% of control) [4] [%] | Ratio [5] | inhibition at 16 µM [6] [%]
2 (≈ 5.52 µM) | 2 (≈ 5.52 µM) | – | – | Cc1occc1COc1ccc(Cc2cc(-c3cccnc3N)on2)cn1 | – | – | –
– | – | – | 40.8 | O=C(c1ccc(F)cc1)C1CCN(CCn2c(=O)[nH]c3ccccc3c2=O)CC1 [KETANSERIN] | – | – | –
0.125 (≈ 0.351 µM) | 0.063 (≈ 0.177 µM) | – | – | Nc1ncccc1-c1cc(Cc2ccc(CNc3ccccc3)cc2)no1 | – | – | –
0.031 (≈ 0.0824 µM) | 0.031 (≈ 0.0824 µM) | – | – | Nc1ncccc1-c1cc(Cc2ccnc(OCc3cccc(F)c3)c2)no1 | – | – | –
0.016 (≈ 0.0465 µM) | 0.008 (≈ 0.0232 µM) | 61.5 | – | Nc1ncccc1-c1cc(Cc2ccc(Oc3ccccn3)cc2)no1 | 77 | – | –
0.5 (≈ 1.41 µM) | 0.5 (≈ 1.41 µM) | – | – | Nc1ncccc1-c1cc(Cc2ccc(CCc3ccccc3)cc2)no1 | – | – | –
0.25 (≈ 0.666 µM) | 0.25 (≈ 0.666 µM) | – | – | Nc1ncccc1-c1cc(Cc2ccc(CNc3cccc(F)n3)cc2)no1 | – | – | –
0.063 (≈ 0.161 µM) | 0.063 (≈ 0.161 µM) | – | – | Nc1ncccc1-c1cc(Cc2ccc(OCCc3cccc(F)c3)nc2)no1 | – | – | –
0.016 (≈ 0.0446 µM) | 0.008 (≈ 0.0223 µM) | 17.3 | – | Nc1ncccc1-c1cc(Cc2ccc(OCc3ccncc3)cc2)no1 | – | – | –
0.016 (≈ 0.0483 µM) | 0.016 (≈ 0.0483 µM) | 3.15 | – | Nc1ncccc1-c1cc(Cc2ccc(Cc3ccco3)cc2)no1 | – | – | –
0.125 (≈ 0.35 µM) | 0.063 (≈ 0.176 µM) | – | – | Nc1ncccc1-c1cc(Cc2ccc(COc3ccccc3)cc2)no1 | – | – | –
0.016 (≈ 0.0442 µM) | 0.031 (≈ 0.0855 µM) | – | – | Nc1ncccc1-c1cc(Cc2ccc(Oc3ccccc3F)nc2)no1 | – | – | –
0.031 (≈ 0.0867 µM) | 0.031 (≈ 0.0867 µM) | – | – | Nc1ncccc1-c1cc(Cc2ccc(OCc3ccccc3)cc2)no1 | – | – | –

Continued, compound first:

SMILES | MIC [1] [µg/mL] | MIC [2] [µg/mL] | t1/2 [3] [min] | half-life at 1 µM ([3]; liver microsomes) [min] | Cell viability (% of control) [4] [%] | Ratio [5] | inhibition at 16 µM [6] [%]
Nc1ncccc1-c1cc(Cc2ccc(OCc3ccccc3F)nc2)no1 | 0.031 (≈ 0.0824 µM) | 0.031 (≈ 0.0824 µM) | – | – | – | – | –
Nc1ncccc1-c1cc(Cc2ccc(OCC3CCC3)nc2)no1 | 0.016 (≈ 0.0476 µM) | 0.008 (≈ 0.0238 µM) | 4.65 | – | – | – | –
Nc1ncccc1-c1cc(Cc2ccc(OCc3cccc(Cl)c3)nc2)no1 | 0.016 (≈ 0.0407 µM) | 0.016 (≈ 0.0407 µM) | – | – | 98 | 4 | 80
CC(Oc1ccc(Cc2cc(-c3cccnc3N)on2)cn1)c1ccccc1F (configuration not stated) | 0.25 (≈ 0.64 µM) | 0.5 (≈ 1.28 µM) | – | – | – | – | –
Nc1ncccc1-c1cc(Cc2ccc(OCc3ccoc3)nc2)no1 | 0.016 (≈ 0.0459 µM) | 0.031 (≈ 0.089 µM) | – | – | – | – | –
Nc1ncccc1-c1cc(Cc2ccnc(OCCc3cccc(F)c3)c2)no1 | 0.5 (≈ 1.28 µM) | 1 (≈ 2.56 µM) | – | – | – | – | –
Nc1ncccc1-c1cc(Cc2ccc(OCC3CC3)nc2)no1 | 0.031 (≈ 0.0962 µM) | 0.016 (≈ 0.0496 µM) | – | – | – | – | –
Cc1nccc(NCc2ccc(Cc3cc(-c4cccnc4N)on3)cc2)n1 | > 4 | > 4 | – | – | – | – | –
Nc1ncccc1-c1cc(Cc2ccc(OCc3ccncc3)nc2)no1 | 0.008 (≈ 0.0223 µM) | 0.008 (≈ 0.0223 µM) | 20.3 | – | – | – | –
Nc1ncccc1-c1cc(Cc2ccc(OCCc3ccccc3F)nc2)no1 | 0.031 (≈ 0.0794 µM) | 0.031 (≈ 0.0794 µM) | – | – | – | – | –
Nc1ncccc1-c1cc(Cc2ccc(Oc3cccc(F)c3)nc2)no1 | 0.008 (≈ 0.0221 µM) | 0.016 (≈ 0.0442 µM) | 93.9 | – | 102 | 8 | 0
Nc1ncccc1-c1cc(Cc2ccc(Cc3ccc(F)o3)cc2)no1 | 0.016 (≈ 0.0458 µM) | 0.016 (≈ 0.0458 µM) | 14.4 | – | – | – | –
Nc1ncccc1-c1cc(Cc2ccc(Cc3ccccc3)cc2)no1 | 0.031 (≈ 0.0908 µM) | 0.008 (≈ 0.0234 µM) | – | – | – | – | –
Nc1ncccc1-c1cc(Cc2ccc(Oc3cccc(F)n3)cc2)no1 | 0.008 (≈ 0.0221 µM) | 0.004 (≈ 0.011 µM) | 43 | – | 93 | 16 | 0
Nc1ncccc1-c1cc(Cc2ccc(CNCc3ccn[nH]3)cc2)no1 | > 4 | > 4 | – | – | – | – | –
Nc1ncccc1-c1cc(Cc2ccc(Cn3cccn3)cc2)no1 | 0.25 (≈ 0.754 µM) | 0.063 (≈ 0.19 µM) | – | – | – | – | –
Nc1ncccc1-c1cc(Cc2ccc(Cc3cccc(F)n3)cc2)no1 | 0.031 (≈ 0.086 µM) | 0.016 (≈ 0.0444 µM) | – | – | – | – | –
Nc1ncccc1-c1cc(Cc2ccc(Nc3ccccc3F)nc2)no1 | 0.016 (≈ 0.0443 µM) | 0.016 (≈ 0.0443 µM) | 37.1 | – | – | – | –
Nc1ncccc1-c1cc(Cc2ccc(OCc3cccc(F)c3)nc2)no1 | 0.016 (≈ 0.0425 µM) | 0.016 (≈ 0.0425 µM) | 62.3 | – | 97 | 8 | 5
Nc1ncccc1-c1cc(Cc2ccc(COc3ccccn3)cc2)no1 [MANOGEPIX] | 0.25 (≈ 0.698 µM) | 0.125 (≈ 0.349 µM) | 49.9 | – | 98 | 8 | 0
